Measurements: article PMC3788622 (Journal of Medicinal Chemistry, 2013)
Entries after “also recorded” stand apart in the source; their conditions may differ.

Legend:
male C57BL/6J mice [1] = assay: Histopathology after single subcutaneous injection; type: in vivo, mouse
How it was run: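 After the single sc dose (1, 3 or 10 mg/kg, 25% DMSO/saline, 9-day observation), two representative mice per group were fixed in 10% formalin. A veterinary pathologist examined cecum, duodenum, heart, ileum, kidney, liver, lung, pancreas, spleen and stomach, blinded to animal identity.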

male C57BL/6J mice [2] = assay: Serum markers of liver and kidney damage after single subcutaneous injection; type: in vivo, mouse; conditions: single sc dose 1, 3, 10 mg/kg; dose stated in the value
How it was run: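 All mice from the single sc dose groups (1, 3, 10 mg/kg in 25% DMSO/saline, n = 4, 9-day observation) were bled retro-orbitally. Serum was obtained by centrifugation at 6000 rpm for 5 min. ALT, AST, total bilirubin, BUN and creatinine were measured externally, blinded to animal identity.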

LNCaP xenografts = conditions: immunocompromised mice, three sc injections at 1 mg/kg; cited from earlier work
male C57BL/6J mice [3] = assay: Histopathology after multiple subcutaneous injections; type: in vivo, mouse; conditions: 1 mg/kg sc every 3 days, three injections
p53 [4] = conditions: cited from earlier work
p53 [5] = assay: p53 protein ELISA; type: cell-based; conditions: LNCaP cells, 10 μM, 72 h
How it was run: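 LNCaP cells were treated with 10 μM test compound for 72 h. Controls were DMSO vehicle and 1 μM doxorubicin for 24 h. RPB1 was measured with an RPB1-specific ELISA kit and total p53 with a pan-p53 ELISA kit, each following the kit instructions, in biological triplicates.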

male C57BL/6J mice [6] = assay: Escalating single dose subcutaneous injections: animal weight and behavior; type: in vivo, mouse; conditions: single sc injection at 1, 3, and 10 mg/kg, observed 9 days
How it was run: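 Male C57BL/6J mice, 8 weeks old, were acclimatised 3 days after arrival. Groups of four received one sc dose of 1, 3 or 10 mg/kg in up to 200 μL 25% DMSO/saline. Doses were set by UV/vis using ε 69 500 M–1·cm–1 near 315 nm. Mice were weighed daily for 9 days, then sacrificed. Humane end point was visible duress or weight loss over 15% of starting weight.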

male C57BL/6J mice [7] = assay: Serum markers of liver and kidney damage after multiple subcutaneous injections; type: in vivo, mouse; conditions: 1 mg/kg sc every 3 days, three injections
How it was run: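 Male C57BL/6J mice, 8 weeks old, were dosed in groups of three with 1 mg/kg sc every 3 days for three injections and sacrificed 2 days after the last. Weight was recorded on injection days and at the end point. Retro-orbital blood was spun at 6000 rpm for 5 min. Serum ALT, AST, total bilirubin, BUN and creatinine were assayed blinded.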

CN(CCCNC(=O)c1cccc(C(=O)O)c1)CCCNC(=O)c1cc(NC(=O)c2cc(NC(=O)c3cc(NC(=O)c4nc(NC(=O)[C@H](N)CCNC(=O)c5cc(NC(=O)c6cc(NC(=O)c7cc(NC(=O)c8nccn8C)cn7C)cn6C)cn5C)cn4C)cn3C)cn2C)cn1C [Polyamide 1, ImPyPyPy-2-(R)^H2Nγ-ImPyPyPy∼NHMe∼IPA]
Liver lesions by histopathology (in words) (male C57BL/6J mice [1]; single sc dose 3 mg/kg): Mild hepatocellular necrosis and apoptosis | Kidney lesions by histopathology (in words) (male C57BL/6J mice [1]; single sc dose 10 mg/kg): Milder tubular regeneration and karyomegaly | Liver lesions by histopathology (in words) (male C57BL/6J mice [1]; single sc dose 10 mg/kg): Mild hepatocellular necrosis and apoptosis | Elevation of serum markers of liver and kidney damage (in words) (male C57BL/6J mice [2]): significant elevation of AST, ALT, and total bilirubin at 10 mg/kg; also recorded: moderate elevation of ALT at 3 mg/kg; also recorded: Elevation of creatinine and blood urea nitrogen (BUN) was not observed for any dose level | Growth of LNCaP xenografts (LNCaP xenografts): suppress the growth of LNCaP xenografts | Kidney lesions by histopathology (in words) (male C57BL/6J mice [3]): mild variable tubular attenuation, karyomegaly, and epithelial necrosis and apoptosis | Liver lesions by histopathology (in words) (male C57BL/6J mice [3]): mild multifocal hepatocellular necrosis and apoptosis | Effect on cellular p53 protein (p53 [4]): increase cellular p53 protein | Cellular level of p53 protein (p53 [5]): increases | Weight loss (male C57BL/6J mice [6]): significant weight loss only at 10 mg/kg | Alteration of liver and kidney serum markers (in words) (male C57BL/6J mice [7]): elevated AST and ALT
